{"source": "paper PMC8451688", "about": "(Journal of Enzyme Inhibition and Medicinal Chemistry, 2021)", "key": {"A549 cells [1]": {"system": "A549 cells", "assay": "cells", "type": "cell-based, human", "conditions": "mean of triplicate; for IC50 (%inhibition ± SD) A549: Table 3"}, "PC-3 cells": {"system": "PC-3 cells", "type": "cell-based, human", "conditions": "Table 3; MTT; mean of triplicate"}, "HepG2 cells": {"system": "HepG2 cells", "type": "cell-based, human", "conditions": "Table 3; MTT; mean of triplicate"}, "NRK-52E cells": {"system": "NRK-52E cells", "type": "cell-based", "conditions": "Table 3; normal rat kidney cell line; MTT"}, "A549 cells [2]": {"system": "A549 cells", "assay": "Cell cycle analysis by PI flow cytometry", "type": "cell-based, human", "conditions": "24 h", "how_it_was_run": "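A549 cells were treated for 24 h with test compound at 0, 4 or 8 µM, with 0.1% DMSO as control. Cells were collected and washed twice in cold PBS, then fixed in cold 70% ethanol overnight at 4 °C. They were treated with 1 mg/mL RNase A for 30 min at 37 °C, stained with PI for 30 min at 4 °C in the dark, and analysed by flow cytometry.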"}, "[3]": {"conditions": "Homo sapiens, A549, read-out: IC50 A549, MTT"}}, "note": "Where two headings read alike, the source gives them in different places."}
{"molecule": "O=C(CN1C(=O)/C(=C/c2ccccc2)SC1=S)Nc1ccccc1", "note": "[I1, (Z)-2–(5-benzylidene-4-oxo-2-thioxothiazolidin-3-yl)-N-phenylacetamide]", "values": [{"measurement": "IC50", "setting": "A549 cells [1]; [3]", "value": "11.3 ± 1.5", "unit": "µM"}, {"measurement": "IC50 (%inhibition ± SD) A549", "setting": "A549 cells [1]; MTT", "value": "11.3 ± 1.50", "unit": "%"}, {"measurement": "IC50 (%inhibition ± SD) PC-3", "setting": "PC-3 cells", "value": "21.7 ± 2.89", "unit": "%"}, {"measurement": "IC50 (%inhibition ± SD) HepG2", "setting": "HepG2 cells", "value": "24.7 ± 8.91", "unit": "%"}, {"measurement": "IC50 (%inhibition ± SD) NRK-52E", "setting": "NRK-52E cells", "value": "13.1 ± 3.58", "unit": "%"}]}
{"molecule": "O=C(CN1C(=O)/C(=C/c2ccccc2F)SC1=S)Nc1ccccc1", "note": "[I2, (Z)-2–(5-(2-fluorobenzylidene)-4-oxo-2-thioxothiazolidin-3-yl)-N-phenylacetamide]", "values": [{"measurement": "IC50", "setting": "A549 cells [1]; read-out: IC50 A549, MTT", "value": "22.7 ± 5.45", "unit": "µM"}]}
{"molecule": "O=C(CN1C(=O)/C(=C/c2ccccc2O)SC1=S)Nc1ccccc1", "note": "[I4, (Z)-2–(5-(2-hydroxybenzylidene)-4-oxo-2-thioxothiazolidin-3-yl)-N-phenylacetamide]", "values": [{"measurement": "IC50", "setting": "A549 cells [1]; [3]", "value": "15.8 ± 3.03", "unit": "µM"}]}
{"molecule": "COc1ccccc1/C=C1\\SC(=S)N(CC(=O)Nc2ccccc2)C1=O", "note": "[I5, (Z)-2–(5-(2-methoxybenzylidene)-4-oxo-2-thioxothiazolidin-3-yl)-N-phenylacetamide]", "values": [{"measurement": "IC50", "setting": "A549 cells [1]; [3]", "value": "13.4 ± 5.03", "unit": "µM"}, {"measurement": "IC50 (%inhibition ± SD) A549", "setting": "A549 cells [1]; MTT", "value": "13.4 ± 5.03", "unit": "%"}, {"measurement": "IC50 (%inhibition ± SD) HepG2", "setting": "HepG2 cells", "value": "36.4 ± 8.00", "unit": "%"}, {"measurement": "IC50 (%inhibition ± SD) NRK-52E", "setting": "NRK-52E cells", "value": "17.4 ± 4.57", "unit": "%"}]}
{"molecule": "O=C(CN1C(=O)/C(=C/c2cccc([N+](=O)[O-])c2)SC1=S)Nc1ccccc1", "note": "[I6, (Z)-2–(5-(3-nitrobenzylidene)-4-oxo-2-thioxothiazolidin-3-yl)-N-phenylacetamide]", "values": [{"measurement": "IC50", "setting": "A549 cells [1]; [3]", "value": "22.9 ± 2.07", "unit": "µM"}]}
{"molecule": "O=C(CN1C(=O)/C(=C/c2cccc(F)c2)SC1=S)Nc1ccccc1", "note": "[I7, (Z)-2–(5-(3-fluorobenzylidene)-4-oxo-2-thioxothiazolidin-3-yl)-N-phenylacetamide]", "values": [{"measurement": "IC50", "setting": "A549 cells [1]; [3]", "value": "29.6 ± 3.72", "unit": "µM"}]}
{"molecule": "O=C(CN1C(=O)/C(=C/c2cccc(Cl)c2)SC1=S)Nc1ccccc1", "note": "[I8, (Z)-2–(5-(3-chlorobenzylidene)-4-oxo-2-thioxothiazolidin-3-yl)-N-phenylacetamide]", "values": [{"measurement": "IC50", "setting": "A549 cells [1]; [3]", "value": "31 ± 2.21", "unit": "µM"}]}
{"molecule": "O=C(CN1C(=O)/C(=C/c2cccc(O)c2)SC1=S)Nc1ccccc1", "note": "[I10, (Z)-2–(5-(3-hydroxybenzylidene)-4-oxo-2-thioxothiazolidin-3-yl)-N-phenylacetamide]", "values": [{"measurement": "IC50", "setting": "A549 cells [1]; [3]", "value": "42.8 ± 6.5", "unit": "µM"}]}
{"molecule": "O=C(CN1C(=O)/C(=C/c2ccc([N+](=O)[O-])cc2)SC1=S)Nc1ccccc1", "note": "[I12, (Z)-2–(5-(4-nitrobenzylidene)-4-oxo-2-thioxothiazolidin-3-yl)-N-phenylacetamide]", "values": [{"measurement": "IC50", "setting": "A549 cells [1]; [3]", "value": "23.6 ± 3", "unit": "µM"}]}
{"molecule": "O=C(CN1C(=O)/C(=C/c2ccc(C(F)(F)F)cc2)SC1=S)Nc1ccccc1", "note": "[I13, (Z)-2-(4-oxo-2-thioxo-5-(4-(trifluoromethyl)benzylidene)thiazolidin-3-yl)-N-phenylacetamide]", "values": [{"measurement": "IC50", "setting": "A549 cells [1]; [3]", "value": "20.1 ± 3.13", "unit": "µM"}]}
{"molecule": "O=C(CN1C(=O)/C(=C/c2ccc(F)cc2)SC1=S)Nc1ccccc1", "note": "[I14, (Z)-2–(5-(4-fluorobenzylidene)-4-oxo-2-thioxothiazolidin-3-yl)-N-phenylacetamide]", "values": [{"measurement": "IC50", "setting": "A549 cells [1]; [3]", "value": "18.8 ± 3.31", "unit": "µM"}]}
{"molecule": "O=C(CN1C(=O)/C(=C/c2ccc(Cl)cc2)SC1=S)Nc1ccccc1", "note": "[I15, (Z)-2–(5-(4-chlorobenzylidene)-4-oxo-2-thioxothiazolidin-3-yl)-N-phenylacetamide]", "values": [{"measurement": "IC50 (%inhibition ± SD) PC-3", "setting": "PC-3 cells", "value": "17.6 ± 2.51", "unit": "%"}, {"measurement": "IC50 (%inhibition ± SD) HepG2", "setting": "HepG2 cells", "value": "20.6 ± 5.19", "unit": "%"}, {"measurement": "IC50 (%inhibition ± SD) NRK-52E", "setting": "NRK-52E cells", "value": "15.1 ± 2.45", "unit": "%"}]}
{"molecule": "O=C(CN1C(=O)/C(=C/c2ccc(O)cc2)SC1=S)Nc1ccccc1", "note": "[I16, (Z)-2-(5-(4-hydroxybenzylidene)-4-oxo-2-thioxothiazolidin-3-yl)-N-phenylacetamide]", "values": [{"measurement": "IC50", "setting": "A549 cells [1]; [3]", "value": "16.8 ± 3.66", "unit": "µM"}]}
{"molecule": "CC(C)c1ccc(/C=C2\\SC(=S)N(CC(=O)Nc3ccccc3)C2=O)cc1", "note": "[I17, (Z)-2-(5-(4-isopropylbenzylidene)-4-oxo-2-thioxothiazolidin-3-yl)-N-phenylacetamide]", "values": [{"measurement": "IC50", "setting": "A549 cells [1]; [3]", "value": "20.7 ± 3.33", "unit": "µM"}]}
{"molecule": "CCOc1ccc(/C=C2\\SC(=S)N(CC(=O)Nc3ccccc3)C2=O)cc1", "note": "[I19, (Z)-2-(5-(4-ethoxybenzylidene)-4-oxo-2-thioxothiazolidin-3-yl)-N-phenylacetamide]", "values": [{"measurement": "IC50 (%inhibition ± SD) PC-3", "setting": "PC-3 cells", "value": "18.1 ± 3.68", "unit": "%"}, {"measurement": "IC50 (%inhibition ± SD) HepG2", "setting": "HepG2 cells", "value": "18.8 ± 5.40", "unit": "%"}, {"measurement": "IC50 (%inhibition ± SD) NRK-52E", "setting": "NRK-52E cells", "value": "11.0 ± 3.10", "unit": "%"}]}
{"molecule": "O=C(CN1C(=O)/C(=C/c2ccc(Cl)cc2Cl)SC1=S)Nc1ccccc1", "note": "[I21, (Z)-2-(5-(2,4-dichlorobenzylidene)-4-oxo-2-thioxothiazolidin-3-yl)-N-phenylacetamide]", "values": [{"measurement": "IC50", "setting": "A549 cells [1]; [3]", "value": "36.9 ± 1.36", "unit": "µM"}]}
{"molecule": "O=C(CN1C(=O)/C(=C/C2CC2)SC1=S)Nc1ccccc1", "note": "[I23, (Z)-2-(5-(cyclopropylmethylene)-4-oxo-2-thioxothiazolidin-3-yl)-N-phenylacetamide]", "values": [{"measurement": "IC50", "setting": "A549 cells [1]; [3]", "value": "15.7 ± 0.98", "unit": "µM"}]}
{"molecule": "O=C(CN1C(=O)/C(=C/c2ccco2)SC1=S)Nc1ccccc1", "note": "[I24, (Z)-2-(5-(furan-2-ylmethylene)-4-oxo-2-thioxothiazolidin-3-yl)-N-phenylacetamide]", "values": [{"measurement": "IC50 (%inhibition ± SD) PC-3", "setting": "PC-3 cells", "value": "25.1 ± 3.39", "unit": "%"}, {"measurement": "IC50 (%inhibition ± SD) NRK-52E", "setting": "NRK-52E cells", "value": "20.1 ± 2.12", "unit": "%"}]}
{"molecule": "O=C(CN1C(=O)/C(=C/c2cccs2)SC1=S)Nc1ccccc1", "note": "[I25, (Z)-2–(4-oxo-5-(thiophen-2-ylmethylene)-2-thioxothiazolidin-3-yl)-N-phenylacetamide]", "values": [{"measurement": "IC50", "setting": "A549 cells [1]; [3]", "value": "16 ± 3.46", "unit": "µM"}]}
{"molecule": "O=C(CN1C(=O)/C(=C/c2ccc[nH]2)SC1=S)Nc1ccccc1", "note": "[I26, (Z)-2-(5-((1H-pyrrol-2-yl)methylene)-4-oxo-2-thioxothiazolidin-3-yl)-N-phenylacetamide]", "values": [{"measurement": "IC50", "setting": "A549 cells [1]; [3]", "value": "20 ± 4.25", "unit": "µM"}]}
{"molecule": "O=C(CN1C(=O)/C(=C/c2ccccn2)SC1=S)Nc1ccccc1", "note": "[I28, (Z)-2-(4-oxo-5-(pyridin-2-ylmethylene)-2-thioxothiazolidin-3-yl)-N-phenylacetamide]", "values": [{"measurement": "IC50", "setting": "A549 cells [1]; [3]", "value": "17.3 ± 3.9", "unit": "µM"}]}
{"molecule": "O=C(CN1C(=O)/C(=C/c2ccncc2)SC1=S)Nc1ccccc1", "note": "[I29, (Z)-2-(4-oxo-5-(pyridin-4-ylmethylene)-2-thioxothiazolidin-3-yl)-N-phenylacetamide]", "values": [{"measurement": "IC50", "setting": "A549 cells [1]; [3]", "value": "26.4 ± 8", "unit": "µM"}]}
{"molecule": "COc1cccc(NC(=O)CN2C(=O)/C(=C/c3ccccc3)SC2=S)c1", "note": "[I30, (Z)-2-(5-benzylidene-4-oxo-2-thioxothiazolidin-3-yl)-N-(3-methoxyphenyl)acetamide]", "values": [{"measurement": "IC50", "setting": "A549 cells [1]; [3]", "value": "22.1 ± 3.41", "unit": "µM"}]}
{"molecule": "COc1cccc(NC(=O)CN2C(=O)/C(=C/C3CC3)SC2=S)c1", "note": "[I32, (Z)-2–(5-(cyclopropylmethylene)-4-oxo-2-thioxothiazolidin-3-yl)-N-(3-methoxyphenyl)acetamide]", "values": [{"measurement": "IC50", "setting": "A549 cells [1]; [3]", "value": "39.1 ± 5.62", "unit": "µM"}]}
{"molecule": "COc1cccc(NC(=O)CN2C(=O)/C(=C/c3ccco3)SC2=S)c1", "note": "[I33, (Z)-2–(5-(furan-2-ylmethylene)-4-oxo-2-thioxothiazolidin-3-yl)-N-(3-methoxyphenyl)acetamide]", "values": [{"measurement": "IC50", "setting": "A549 cells [1]; [3]", "value": "46.5 ± 7.31", "unit": "µM"}]}
{"molecule": "COc1cccc(NC(=O)CN2C(=O)/C(=C/c3cccs3)SC2=S)c1", "note": "[I34, (Z)-N-(3-methoxyphenyl)-2–(4-oxo-5-(thiophen-2-ylmethylene)-2-thioxothiazolidin-3-yl)acetamide]", "values": [{"measurement": "IC50", "setting": "A549 cells [1]; [3]", "value": "17.8 ± 3.75", "unit": "µM"}]}
{"molecule": "(Z)-2-(5-(2-hydroxy-3-methoxybenzylidene)-4-oxo-2-thioxothiazolidin-3-yl)-N-phenylacetamide [I22]", "values": [{"measurement": "IC50", "setting": "A549 cells [1]; read-out: IC50 A549, MTT", "value": "84.9 ± 9", "unit": "µM"}]}
{"molecule": "(Z)-2-(5-(4-(dimethylamino)benzylidene)-4-oxo-2-thioxothiazolidin-3-yl)-N-phenylacetamide [I20]", "values": [{"measurement": "IC50 (%inhibition ± SD) A549", "setting": "A549 cells [1]; MTT", "value": "7.00 ± 1.06", "unit": "%"}, {"measurement": "IC50", "setting": "A549 cells [1]; read-out: IC50 A549, MTT", "value": "7 ± 1.06", "unit": "µM"}, {"measurement": "IC50 (%inhibition ± SD) PC-3", "setting": "PC-3 cells", "value": "19.9 ± 5.56", "unit": "%"}, {"measurement": "IC50 (%inhibition ± SD) HepG2", "setting": "HepG2 cells", "value": "20.3 ± 2.93", "unit": "%"}, {"measurement": "IC50 (%inhibition ± SD) NRK-52E", "setting": "NRK-52E cells", "value": "14.7 ± 1.58", "unit": "%"}, {"measurement": "percentage of cells in G2/M", "setting": "A549 cells [2]; A549, 4 µM", "value": 10.92, "unit": "%"}, {"measurement": "percentage of cells in G2/M", "setting": "A549 cells [2]; A549, 8 µM", "value": 15.45, "unit": "%"}]}
{"molecule": "(Z)-2-(5-(cyclohex-2-en-1-ylmethylene)-4-oxo-2-thioxothiazolidin-3-yl)-N-phenylacetamide [I27]", "values": [{"measurement": "IC50", "setting": "A549 cells [1]; read-out: IC50 A549, MTT", "value": "51.3 ± 9.09", "unit": "µM"}]}
